In ChEMBL document CHEMBL1154678, “beta-Lactams derived from a carbapenem chiron are selective inhibitors of human fatty acid amide hydrolase versus human monoacylglycerol lipase” (J Med Chem, 2009):

B1: Fatty-acid amide hydrolase 1 (Homo sapiens), O00519 (protein)
chain: MVQYELWAALPGASGVALACCFVAAAVALRWSGRRTARGAVVRARQRQRAGLENMDRAAQRFRLQNPDLDSEALLALPLPQLVQKLHSRELAPEAVLFTYVGKAWEVNKGTNCVTSYLADCETQLSQAPRQGLLYGVPVSLKECFTYKGQDSTLGLSLNEGVPAECDSVVVHVLKLQGAVPFVHTNVPQSMFSYDCSNPLFGQTVNPWKSSKSPGGSSGGEGALIGSGGSPLGLGTDIGGSIRFPSSFCGICGLKPTGNRLSKSGLKGCVYGQEAVRLSVGPMARDVESLALCLRALLCEDMFRLDPTVPPLPFREEVYTSSQPLRVGYYETDNYTMPSPAMRRAVLETKQSLEAAGHTLVPFLPSNIPHALETLSTGGLFSDGGHTFLQNFKGDFVDPCLGDLVSILKLPQWLKGLLAFLVKPLLPRLSAFLSNMKSRSAGKLWELQHEIEVYRKTVIAQWRALDLDVVLTPMLAPALDLNAPGRATGAVSYTMLYNCLDFPAGVVPVTTVTAEDEAQMEHYRGYFGDIWDKMLQKGMKKSVGLPVAVQCVALPWQEELCLRFMREVERLMTPEKQSS

Assays:
[1] = molecular target: T1, Fatty-acid amide hydrolase 1 (Homo sapiens, UniProt O00519); assay: Inhibition of human recombinant FAAH using [3H]anandamide by competitive hydrolysis assay
T1 sequence (O00519 whole entry): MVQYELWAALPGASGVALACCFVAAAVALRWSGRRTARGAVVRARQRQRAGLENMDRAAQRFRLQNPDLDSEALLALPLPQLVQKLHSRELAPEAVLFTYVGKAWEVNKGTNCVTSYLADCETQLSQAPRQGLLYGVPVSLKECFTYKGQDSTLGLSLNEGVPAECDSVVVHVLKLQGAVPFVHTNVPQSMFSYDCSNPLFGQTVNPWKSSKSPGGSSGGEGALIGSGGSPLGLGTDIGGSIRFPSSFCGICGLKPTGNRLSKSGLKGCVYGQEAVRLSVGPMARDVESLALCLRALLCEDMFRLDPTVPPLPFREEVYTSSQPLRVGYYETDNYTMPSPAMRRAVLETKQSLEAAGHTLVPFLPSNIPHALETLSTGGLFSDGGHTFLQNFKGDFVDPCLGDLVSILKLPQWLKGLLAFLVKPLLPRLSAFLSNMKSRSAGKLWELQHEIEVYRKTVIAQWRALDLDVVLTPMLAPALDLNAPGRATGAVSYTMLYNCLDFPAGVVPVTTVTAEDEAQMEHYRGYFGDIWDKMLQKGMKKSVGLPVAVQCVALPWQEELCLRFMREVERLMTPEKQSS
How it was run: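 Compounds were added in DMSO, with DMSO alone as control, plus [3H]-AEA at 2 μM final, 37 °C for 10 min. The reaction was stopped on ice with cold chloroform/methanol (1:1), and the aqueous phase was counted by LSC with the buffer-only blank subtracted. IC50 is the mean of three independent experiments.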

[2] = molecular target: T2, Monoglyceride lipase (Homo sapiens) (UniProt Q99685); assay: Inhibition of human recombinant MGL using 2-oleoylglycerol at 100 uM by competitive hydrolysis assay
T2 sequence (whole entry): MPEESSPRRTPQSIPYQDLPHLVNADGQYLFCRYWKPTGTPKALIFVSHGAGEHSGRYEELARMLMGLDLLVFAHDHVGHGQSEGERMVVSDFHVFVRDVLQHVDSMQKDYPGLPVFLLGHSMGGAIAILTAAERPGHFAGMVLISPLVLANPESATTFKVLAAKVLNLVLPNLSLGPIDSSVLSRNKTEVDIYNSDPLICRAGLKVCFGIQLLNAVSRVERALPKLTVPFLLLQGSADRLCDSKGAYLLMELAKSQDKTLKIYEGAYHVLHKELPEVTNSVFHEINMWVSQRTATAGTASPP

[3] = molecular target: T2, Monoglyceride lipase (Homo sapiens); assay: Inhibition of human recombinant MGL using 2-oleoylglycerol at 1 uM by competitive hydrolysis assay
Monoglyceride lipase = molecular target: T3, Monoglyceride lipase (Homo sapiens, UniProt Q99685); assay: Inhibition of human recombinant MGL using 2-oleoylglycerol by competitive hydrolysis assay
T3 sequence (Q99685 whole entry): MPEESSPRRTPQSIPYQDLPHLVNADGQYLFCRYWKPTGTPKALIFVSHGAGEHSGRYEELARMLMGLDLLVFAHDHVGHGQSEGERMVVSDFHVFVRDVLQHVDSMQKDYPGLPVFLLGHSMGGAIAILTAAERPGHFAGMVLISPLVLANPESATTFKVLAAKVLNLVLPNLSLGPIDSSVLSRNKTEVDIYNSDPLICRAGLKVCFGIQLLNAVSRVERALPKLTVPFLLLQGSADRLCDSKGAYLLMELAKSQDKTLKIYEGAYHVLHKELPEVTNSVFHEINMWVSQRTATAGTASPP
How it was run: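 Compounds were added in DMSO, with DMSO as control, plus [3H]-2-oleoylglycerol at 2 μM final, 37 °C for 10 min. Ice-cold chloroform/methanol (1:1) quench, and the methanol/buffer phase was counted by LSC with the blank subtracted. Results are means of three independent assays.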

[4] = substrate: C=CCCC(=O)N1C[C@@H]([C@@H](C)OC(=O)CCCc2ccccc2)C1=O; assay: Hydrolytic activity of human recombinant FAAH at 45 nM by liquid scintillation counting
[5] = substrate: C=CCCC(=O)N1C[C@@H]([C@@H](C)OC(=O)CCCc2ccccc2)C1=O; assay: Hydrolytic activity of human recombinant FAAH at 15 nM by liquid scintillation counting

Row | Molecule | IC50 [1] [nM] | inhibition [2] [%] | inhibition [3] [%] | IC50 (Monoglyceride lipase) [nM] | IC50 (Monoglyceride lipase; read-out: IC50) [nM] | Vmax [4] [nmol/min/mg] | Vmax [5] [nmol/min/mg]
1 | C[C@@H](OC(=O)Cc1ccc(-c2ccccc2)cc1)[C@@H]1CN(C(=O)CCCCc2ccccc2)C1=O | 236 | 25 |  |  |  |  | 
2 | C[C@@H](OC(=O)CCCCc1ccccc1)[C@@H]1CN(C(=O)CCCc2ccccc2)C1=O | 45 | 59 |  |  |  |  | 
3 | C[C@@H](OC(=O)Cc1ccc(-c2ccccc2)cc1)[C@@H]1CN(C(=O)CCCc2ccccc2)C1=O | 32 | 0 |  |  |  |  | 
4 | C[C@@H](OC(=O)CCCc1ccccc1)[C@@H]1CN(C(=O)CCc2ccccc2)C1=O | 49 | 100 | 0 |  |  |  | 
5 | C[C@@H](OC(=O)Cc1ccc(-c2ccccc2)cc1)[C@@H]1CNC1=O | 6500 | 16 |  |  |  |  | 
6 | C[C@@H](OC(=O)CCc1ccccc1)[C@@H]1CN(C(=O)CCc2ccccc2)C1=O | 157 | 100 | 0 |  |  |  | 
7 | C=CCCC(=O)N1C(=O)[C@H]([C@@H](C)O)[C@H]1OC(C)=O | 537000 | 16 |  |  |  |  | 
8 | CC(=O)O[C@@H]1[C@@H]([C@@H](C)O)C(=O)N1C(=O)CCc1ccccc1 | 224000 | 48 |  |  |  |  | 
9 | C=CCCCC(=O)O[C@H](C)[C@@H]1CN(C(=O)CCC=C)C1=O | 32 | 8 |  | 4720 | 4720 |  | 
10 | C=CCCC(=O)N1C[C@@H]([C@@H](C)O)C1=O | 7900 | 89 | 8 |  |  |  | 
11 | C=CCCC(=O)N1C[C@@H]([C@@H](C)OC(=O)CCCc2ccccc2)C1=O | 5 | 89 |  |  | 4060 |  | 
12 | CC(=O)O[C@@H]1[C@@H]([C@@H](C)OC(=O)Cc2ccc(-c3ccccc3)cc2)C(=O)N1C(=O)CCc1ccccc1 | 826 | 66 |  |  |  |  | 
13 | C=CCCCC(=O)N1C[C@@H]([C@@H](C)OC(=O)CCCc2ccccc2)C1=O | 10 | 85 |  |  | 8510 |  | 
14 | CC(=O)O[C@@H]1[C@@H]([C@@H](C)OC(=O)CCCc2ccccc2)C(=O)N1C(=O)CCCc1ccccc1 | 3120 | 100 | 0 |  |  |  | 
15 | C[C@@H](OC(=O)CCCc1ccccc1)[C@@H]1CN(C(=O)CCCc2ccccc2)C1=O | 30 | 100 | 0 |  |  |  | 
16 | C=CCCCC(=O)N1C[C@@H]([C@@H](C)OC(=O)Cc2ccc(-c3ccccc3)cc2)C1=O | 14 | 67 |  |  | 14600 |  | 
17 | CC(=O)O[C@@H]1[C@@H]([C@@H](C)OC(=O)CCc2ccccc2)C(=O)N1C(=O)CCc1ccccc1 | 2020 | 100 | 0 |  |  |  | 
18 | C=CCCC(=O)N1C[C@@H]([C@@H](C)OC(=O)Cc2ccc(-c3ccccc3)cc2)C1=O | 12 | 91 |  |  | 1840 |  | 
19 | C[C@@H](OC(=O)CCCc1ccccc1)[C@@H]1CN(C(=O)CCCCc2ccccc2)C1=O | 449 | 39 |  |  |  |  | 
20 | C=CCCC(=O)O[C@H](C)[C@H]1C(=O)N(C(=O)CCC=C)[C@@H]1OC(C)=O | 1900 | 99 | 33 |  | 133000 |  | 
21 | C[C@@H](OC(=O)Cc1ccc(-c2ccccc2)cc1)[C@@H]1CN(C(=O)CCc2ccccc2)C1=O | 50 | 31 |  |  |  |  | 
22 | C[C@@H](O)[C@@H]1CN(C(=O)CCc2ccccc2)C1=O | 409000 | 8 |  |  |  |  | 
23 | C=CCCC(=O)O[C@H](C)[C@@H]1CN(C(=O)CCC=C)C1=O | 98 | 99 |  |  | 23300 |  | 
24 | C[C@@H](OC(=O)CCCCc1ccccc1)[C@@H]1CN(C(=O)CCc2ccccc2)C1=O | 91 | 100 | 0 |  |  |  | 
25 | C[C@@H](OC(=O)CCc1ccccc1)[C@@H]1CN(C(=O)CCCc2ccccc2)C1=O | 57 | 54 |  |  |  |  | 
26 | CC(=O)O[C@@H]1[C@@H]([C@@H](C)OC(=O)CCc2ccccc2)C(=O)N1C(=O)CCCc1ccccc1 | 5120 | 100 | 0 |  |  |  | 
27 | CC(=O)O[C@@H]1[C@@H]([C@@H](C)OC(=O)Cc2ccc(-c3ccccc3)cc2)C(=O)N1C(=O)CCCc1ccccc1 | 708 | 100 | 0 |  |  |  | 
28 | CC(=O)O[C@@H]1[C@@H]([C@@H](C)O)C(=O)N1C(=O)CCCc1ccccc1 | 183000 | 61 |  |  |  |  | 
29 | CC(=O)O[C@@H]1[C@@H]([C@@H](C)OC(=O)CCCc2ccccc2)C(=O)N1C(=O)CCc1ccccc1 | 960 | 100 | 0 |  |  |  | 
30 | B1 |  |  |  |  |  | 11.9 | 12.8
